Measured values published in ChEMBL document CHEMBL2380300, “Identification of new peptide amides as selective cathepsin L inhibitors: the first step towards selective irreversible inhibitors?” (Bioorg Med Chem Lett, 2013).
Square brackets hold non-standard residues; d marks the D form. Peptide text beside a SMILES is read from it. * marks the point of attachment. ξ: configuration not given here. Bip = N[C@@H](Cc1ccc(-c2ccccc2)cc1)C(=O)O; Phe(4-NH2) = Nc1ccc(C[C@H](N)C(=O)O)cc1; Cbz = O=C(OCc1ccccc1)*; ξPip = O=C(O)C1CCCCN1

Tests used:
[1] = target: T1, Cathepsin K (Homo sapiens, UniProt P43235); assay: Inhibition of recombinant cathepsin-K (unknown origin) using Z-Phe-Arg-AMC as substrate by fluorescence assay
T1 sequence (P43235 whole entry): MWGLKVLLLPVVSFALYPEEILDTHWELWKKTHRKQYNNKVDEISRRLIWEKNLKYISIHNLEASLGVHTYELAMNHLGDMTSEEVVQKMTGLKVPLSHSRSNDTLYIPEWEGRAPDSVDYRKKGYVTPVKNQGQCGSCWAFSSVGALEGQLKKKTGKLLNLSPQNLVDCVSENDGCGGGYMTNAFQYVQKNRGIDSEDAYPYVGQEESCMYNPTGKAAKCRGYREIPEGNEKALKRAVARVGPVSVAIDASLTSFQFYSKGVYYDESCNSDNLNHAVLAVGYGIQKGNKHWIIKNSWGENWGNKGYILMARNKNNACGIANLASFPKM
Method in brief: (§1)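 Recombinant enzyme kinetics. Inhibitor stocks were quantified by amino-acid analysis. Ki was obtained from a minimum of four inhibitor concentrations, each run in duplicate.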

[2] = species: Homo sapiens; assay: Selectivity ratio of Ki for recombinant cathepsin-K (unknown origin) to Ki for recombinant cathepsin-L (unknown origin)
Method in brief: (§2)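 FK = Ki(CatK)/Ki(CatL) and FS = Ki(CatS)/Ki(CatL). Each Ki comes from recombinant enzyme kinetics over a minimum of four inhibitor concentrations, each measured in duplicate.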

[3] = target: Procathepsin L (Homo sapiens, UniProt P07711); assay: Inhibition of recombinant cathepsin-L (unknown origin) using Z-Phe-Arg-AMC as substrate by fluorescence assay
Method in brief: (§3)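 Kinetic assay with recombinant enzyme. Peptide amide stock concentrations were set by amino-acid analysis. Ki was derived from at least three inhibitor concentrations, each measured in duplicate.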

[4] = species: Homo sapiens; assay: Selectivity ratio of Ki for recombinant cathepsin-B (unknown origin) to Ki for recombinant cathepsin-L (unknown origin)
Method in brief: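 Selectivity factor FB = Ki(CatB)/Ki(CatL). Both Ki values come from kinetic runs with the recombinant enzymes, each using at least three inhibitor concentrations in duplicate.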

[5] = target: Cathepsin S (Homo sapiens, UniProt P25774); assay: Inhibition of recombinant cathepsin-S (unknown origin) using Z-Val-Arg-AMC as substrate by fluorescence assay; method in brief: as §1
[6] = species: Homo sapiens; assay: Selectivity ratio of Ki for recombinant cathepsin-S (unknown origin) to Ki for recombinant cathepsin-L (unknown origin); method in brief: as §2
[7] = target: Cathepsin B (Homo sapiens, UniProt P07858); assay: Inhibition of recombinant cathepsin-B (unknown origin) using Z-Arg-Arg-AMC as substrate by fluorescence assay; method in brief: as §3

Sequence of Cathepsin S (P25774 whole entry): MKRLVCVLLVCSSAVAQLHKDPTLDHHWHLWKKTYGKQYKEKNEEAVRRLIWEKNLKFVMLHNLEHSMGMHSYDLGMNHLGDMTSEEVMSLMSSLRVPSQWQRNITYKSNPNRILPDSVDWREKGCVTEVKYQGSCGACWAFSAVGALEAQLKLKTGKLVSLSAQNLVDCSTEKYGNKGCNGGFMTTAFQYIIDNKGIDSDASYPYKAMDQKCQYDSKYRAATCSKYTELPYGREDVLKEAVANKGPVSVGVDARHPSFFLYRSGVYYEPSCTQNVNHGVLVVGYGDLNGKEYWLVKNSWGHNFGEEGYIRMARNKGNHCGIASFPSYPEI
Sequence of Procathepsin L (P07711 whole entry): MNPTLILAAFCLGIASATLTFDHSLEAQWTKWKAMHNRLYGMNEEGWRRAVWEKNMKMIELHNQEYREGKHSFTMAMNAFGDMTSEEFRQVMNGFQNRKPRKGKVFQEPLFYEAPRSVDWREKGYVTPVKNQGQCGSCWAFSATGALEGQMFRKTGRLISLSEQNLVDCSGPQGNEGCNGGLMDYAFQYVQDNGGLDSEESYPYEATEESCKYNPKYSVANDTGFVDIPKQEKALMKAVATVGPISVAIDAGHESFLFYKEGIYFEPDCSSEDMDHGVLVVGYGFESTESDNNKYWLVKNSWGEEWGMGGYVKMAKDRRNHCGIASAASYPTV

SMILES | Ki [1] [µM] | Ratio Ki [2] | Ki [3] [µM] | Ratio Ki [4] | Ki [5] [µM] | Ratio Ki [6] | Ki [7] [µM]
CC(C)C[C@H](NC(=O)OCc1ccccc1)C(=O)N[C@@H](Cc1ccccc1)C(=O)N[C@@H](CCCCN)C(N)=O (Cbz-Leu-Phe-Lys-NH2) | 213 | 473 | 0.45 | 2630 | 12 | 27 | 1180
NCCC[C@H](NC(=O)[C@H](Cc1ccccc1)NC(=O)OCc1ccccc1)C(N)=O | – | – | 3.5 | 703 | – | – | 2460
NCCCC[C@H](NC(=O)[C@H](Cc1ccccc1)NC(=O)c1ccc2ccccc2c1)C(N)=O | – | – | 1 | 301 | – | – | 301
NCCCC[C@H](NC(=O)[C@H](Cc1ccccc1)NC(=O)c1ccc(Br)cc1)C(N)=O | – | – | 2.3 | 113 | – | – | 261
NC(=O)[C@H](Cc1ccc(N)cc1)NC(=O)[C@H](Cc1ccccc1)NC(=O)OCc1ccccc1 (Cbz-Phe-[Phe(4-NH2)]-NH2) | – | – | 26 | 107 | – | – | 2790
CC(=O)Oc1ccc(C(=O)N[C@@H](Cc2ccccc2)C(=O)N[C@@H](CCCCN)C(N)=O)cc1 | – | – | 2.6 | 272 | – | – | 706
Cc1ccccc1-c1ccc(C[C@H](NC(=O)OCc2ccccc2)C(=O)N[C@@H](CCCCN)C(N)=O)cc1 | – | – | 23 | 11 | – | – | 245
C[C@H](NC(=O)[C@H](Cc1ccccc1)NC(=O)OCc1ccccc1)C(N)=O | – | – | 16 | – | – | – | –
NCCCC[C@H](NC(=O)[C@H](Cc1ccc(O)cc1)NC(=O)OCc1ccccc1)C(N)=O (Cbz-Tyr-Lys-NH2) | – | – | 1.4 | 96 | – | – | 135
CC(C)[C@H](NC(=O)[C@H](Cc1ccccc1)NC(=O)OCc1ccccc1)C(N)=O (Cbz-Phe-Val-NH2) | – | – | 17 | – | – | – | –
NCCCC[C@H](NC(=O)[C@H](Cc1ccccc1)NC(=O)[C@H](CCCCN)NC(=O)OCc1ccccc1)C(N)=O (Cbz-Lys-Phe-Lys-NH2) | 284 | 319 | 0.89 | 1680 | 41.1 | 46 | 1490
CC(=O)Oc1cccc(C(=O)N[C@@H](Cc2ccccc2)C(=O)N[C@@H](CCCCN)C(N)=O)c1 | – | – | 2.4 | 425 | – | – | 1020
NCCCC[C@H](NC(=O)[C@H](Cc1ccccc1)NC(=O)CCc1ccc(O)cc1)C(N)=O | – | – | 2.5 | 54 | – | – | 135
NCCCC[C@H](NC(=O)[C@H](Cc1ccccc1)NC(=O)c1ccnc(-c2cc(C(=O)O)ccn2)c1)C(N)=O | – | – | 4.6 | 187 | – | – | 860
CN(C)c1ccc(C(=O)N[C@@H](Cc2ccccc2)C(=O)N[C@@H](CCCCN)C(N)=O)cc1 | – | – | 2.9 | 9 | – | – | 26
NCCCC[C@H](NC(=O)[C@H](Cc1ccccc1)NC(=O)OCc1ccccc1)C(N)=O | 47 | 11 | 4.2 | 810 | 56 | 13 | 3410
NCCCC[C@H](NC(=O)[C@H](Cc1ccccc1)NC(=O)c1ccc(N)nc1)C(N)=O | – | – | 5 | 30 | – | – | 148
NCCCC[C@H](NC(=O)[C@H](Cc1ccc(-c2cccc(Cl)c2)cc1)NC(=O)OCc1ccccc1)C(N)=O | – | – | 1.7 | 34 | – | – | 58
NCCCC[C@H](NC(=O)[C@H](Cc1ccccc1)NC(=O)C1CCCCN1)C(N)=O (stereo partly drawn) (H-[ξPip]-Phe-Lys-NH2) | – | – | 6.1 | 8.4 | – | – | 51
NC(=O)[C@H](N)NC(=O)[C@H](Cc1ccccc1)NC(=O)OCc1ccccc1 | – | – | 28 | – | – | – | –
CC(C)(C)c1ccc(C(=O)N[C@@H](Cc2ccccc2)C(=O)N[C@@H](CCCCN)C(N)=O)cc1 | – | – | 1 | 312 | – | – | 312
NCCCC[C@H](NC(=O)[C@H](Cc1ccccc1)NC(=O)[C@H](Cc1c[nH]c2ccccc12)NC(=O)OCc1ccccc1)C(N)=O (Cbz-Trp-Phe-Lys-NH2) | 639 | 1640 | 0.39 | 2140 | 20 | 51 | 835
NCCCC[C@H](NC(=O)[C@H](Cc1c[nH]c2ccccc12)NC(=O)OCc1ccccc1)C(N)=O (Cbz-Trp-Lys-NH2) | – | – | 4.2 | 24 | – | – | 100

SMILES | Ki [1] [µM] | Ratio Ki [2] | Ki [3] [µM] | Ratio Ki [4] | Ki [5] [µM] | Ratio Ki [6] | Ki [7] [µM]
NCCCC[C@H](NC(=O)[C@H](Cc1ccc(-c2ccccc2)cc1)NC(=O)OCc1ccccc1)C(N)=O (Cbz-[Bip]-Lys-NH2) | – | – | 2.4 | 32 | – | – | 77
NCCCC[C@H](NC(=O)[C@H](Cc1ccc(-c2cccs2)cc1)NC(=O)OCc1ccccc1)C(N)=O | 24 | 200 | 0.12 | 325 | 28 | 233 | 39
Cc1cccc(C)c1C(=O)N[C@@H](Cc1ccccc1)C(=O)N[C@@H](CCCCN)C(N)=O | – | – | 20 | 169 | – | – | 3390
Cc1ccc(-c2ccc(C[C@H](NC(=O)OCc3ccccc3)C(=O)N[C@@H](CCCCN)C(N)=O)cc2)cc1 | – | – | 1.7 | 66 | – | – | 113
NCCCC[C@H](NC(=O)[C@H](Cc1ccc(-c2cccc(N)c2)cc1)NC(=O)OCc1ccccc1)C(N)=O | – | – | 1.8 | 21 | – | – | 38
NCCCC[C@H](NC(=O)[C@H](Cc1ccccc1)NC(=O)CCc1ccccc1)C(N)=O | – | – | 3.2 | 636 | – | – | 2040
NC(=O)[C@H](CCCC(N)O)NC(=O)[C@H](Cc1ccccc1)NC(=O)OCc1ccccc1 (stereo partly specified) | – | – | 27 | 64 | – | – | 1730
NC(=O)[C@H](Cc1c[nH]cn1)NC(=O)[C@H](Cc1ccccc1)NC(=O)OCc1ccccc1 (Cbz-Phe-His-NH2) | – | – | 14 | – | – | – | –
CNCCCC[C@H](NC(=O)[C@H](Cc1ccccc1)NC(=O)OCc1ccccc1)C(N)=O | – | – | 2.6 | 595 | – | – | 1550
NCCCC[C@H](NC(=O)[C@H](Cc1ccccc1)NC(=O)[C@H](CCC(N)=O)NC(=O)OCc1ccccc1)C(N)=O (Cbz-Gln-Phe-Lys-NH2) | – | – | 7 | 506 | – | – | 3550
NCCCC[C@H](NC(=O)[C@H](Cc1ccccc1)NC(=O)c1ccccn1)C(N)=O | – | – | 5.5 | 15 | – | – | 80
CC(C)C[C@H](NC(=O)[C@H](Cc1ccccc1)NC(=O)OCc1ccccc1)C(N)=O (Cbz-Phe-Leu-NH2) | – | – | 14 | 310 | – | – | 4340
CSCC[C@H](NC(=O)[C@H](Cc1ccccc1)NC(=O)OCc1ccccc1)C(N)=O (Cbz-Phe-Met-NH2) | – | – | 64 | 111 | – | – | 7100
N=C(N)NCCC[C@H](NC(=O)[C@H](Cc1ccccc1)NC(=O)OCc1ccccc1)C(N)=O (Cbz-Phe-Arg-NH2) | – | – | 28 | 12 | – | – | 349
N=C(N)NCCC[C@H](NC(=O)OCc1ccccc1)C(=O)N[C@@H](Cc1ccccc1)C(=O)N[C@@H](CCCCN)C(N)=O (Cbz-Arg-Phe-Lys-NH2) | 147 | 198 | 0.74 | 1760 | 8.5 | 11 | 1300
NCCCC[C@H](NC(=O)[C@H](Cc1ccccc1)NC(=O)c1cc([N+](=O)[O-])ccc1Cl)C(N)=O | – | – | 2.7 | 651 | – | – | 1760
NCCCC[C@H](NC(=O)[C@H](Cc1c[nH]cn1)NC(=O)OCc1ccccc1)C(N)=O (Cbz-His-Lys-NH2) | – | – | 3.1 | 18 | – | – | 56
NCCCC[C@H](NC(=O)[C@H](Cc1ccccc1)NC(=O)c1c(F)c(F)c(F)c(F)c1F)C(N)=O | – | – | 6.8 | 20 | – | – | 134
NCCCC[C@H](NC(=O)[C@H](Cc1ccc(-c2ccc(-c3ccccc3)cc2)cc1)NC(=O)OCc1ccccc1)C(N)=O | – | – | 2.6 | 28 | – | – | 74
NCCCC[C@H](NC(=O)[C@H](Cc1ccccc1)NC(=O)C1=CCCC1)C(N)=O | – | – | 7.8 | 80 | – | – | 623
Cc1cccc(-c2ccc(C[C@H](NC(=O)OCc3ccccc3)C(=O)N[C@@H](CCCCN)C(N)=O)cc2)c1 | – | – | 2.5 | 156 | – | – | 389
NCCCC[C@H](NC(=O)[C@H](Cc1ccccc1)NC(=O)c1ccc(-c2ccccc2)cc1)C(N)=O | – | – | 9 | 9 | – | – | 84
